Screens from PubChem BioAssay.
T cruzi repl – T. cruzi replication inhibition. T. cruzi beta-gal in NIH3T3, luminescence, 90 h. hit rate 1.4% among 300,000. inhibition, % (no concentration beside the values);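 active = mean inhibition across valid replicates above about 55%, limit read from the data; inconclusive = mean below that limit but half or more replicates reach it; inactive = mean below it, under half of replicates reach it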;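 also: signal also drops with host cell toxicity which is not excluded here; 0% = plate median of DMSO wells and 100% = zero luminescence signal; higher percent means less beta-gal luminescence so fewer parasites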
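Material: NIH/3T3 host cells with β-galactosidase reporter T. cruzi; Input: 5,000 host fibroblasts per well; Medium: DMEM, 2% fetal bovine serum; Compound: 50 nL DMSO compound solution per well; Schedule: 3 h host attachment, then at least 90 h co-culture; Detection: luminescent β-galactosidase signal after 60 min lysis.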
Beta apoptosis – blocks beta cell apoptosis. INS-1E cytokine-induced death, ATP luminescence, 48 h; percent of positive-control rescue, neutral wells zero. protection from apoptosis, % (test concentration not listed). hit rate 0.8% among 300,000;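 active = Every replicate reaches about 75%, or at least half do and their mean reaches it too, limit read from the data; inconclusive = At least half of replicates reach the limit but their mean does not; inactive = Under half of replicates reach the limit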;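 also: 0% = cytokine-treated negative control wells and 100% = positive control rescue; higher means more ATP so stronger rescue from cytokine killing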
L major viab – reduces viability of Leishmania major promastigotes; resazurin fluorescence viability; AID 1063; inhibition, % at 10 µM; hit rate 9% among 200,000; in the data active = inhibition above about 50%;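 also: promastigotes grown with compound for 44 hours at 28 °C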
SKKanGAS inh – blocks kanamycin growth of S. pyogenes SKKanGAS strain; inhibition, % at 7.5 µM; AID 1662; BacTiter-Glo, 6 h; hit rate 1.3% among 300,000;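 active = mean replicate score, as percent of positive control median, at least 50; inconclusive = mean below 50 but one replicate at or above 50; inactive = mean and every replicate below 50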;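 also: strain carries kanamycin resistance gene driven by streptokinase promoter and grows in 40 µg/ml kanamycin; loss of luminescence reflects streptokinase promoter inhibition or plain growth inhibition; 0% = median of DMSO wells and 100% = positive control at its reference dose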
Mdm2-MdmX inh – human Mdm2/MdmX binding inhibition; SaOS-2 split-luciferase Mdm2/MdmX complementation, luminescence; O15151+Q00987; hit rate 3% among 330,000; inhibition, % at 8 µM;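 active = inhibition of at least 50% at 8 µM in the primary screen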
CSC inhib – cancer stem cell inhibition; cancer stem cell-like cells viability, luminescence; inhibition, % at 7.5 µM; hit rate 1.1% among 300,000; AID 2717; in the data active = inhibition above about 75%; inconclusive = no clear call, values can overlap the other calls; tested in HMLE shEcad cells
Mdm2 MdmX conf – human Mdm2/MdmX binding inhibition, confirmed. shares compounds with Mdm2-MdmX inh. luminescent assay. inhibition, % at 8 µM. hit rate 55% among 10,000. AID 489028; in the data active = inhibition above about 40%
Full FLuc ctr – full-length luciferase inhibition in Mdm2/MdmX counter-screen; shares compounds with Mdm2-MdmX inh; SaOS-2 full-length luciferase counterscreen, luminescence; inhibition, % at 8 µM; hit rate 77% among 6,200; AID 504607;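 active = mean inhibition at 8 µM reaching about 37%, which flags the compound as non-specific, limit read from the data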;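 also: p53-null SaOS-2 cells with luciferase driven by a doxycycline-inducible promoter; compound on cells about two nights before reading with doxycycline added after day one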
Starred values were filed as active, the others as inactive; ? = inconclusive; · = no result shown. Sampled rows, rich in hits. Any-hit rate of the full collection: about 9.4%.

SMILES	T cruzi repl	Beta apoptosis	L major viab	SKKanGAS inh	Mdm2-MdmX inh	CSC inhib	Mdm2 MdmX conf	Full FLuc ctr
CCOC(=O)C(C)Oc1cccc2c(=O)n(CC(=O)NCc3ccc4c(c3)OCO4)ccc12 (stereo not given)	-15	17	-8	-6	54*	55	59*	57*
O=[N+]([O-])c1ccc(/C=N/NC(=S)Nc2ccccc2F)o1	27	7	25	14	11	2	·	·
Cc1cc(C(=O)CS(=O)(=O)c2ccc(Cl)cc2)cc(C)c1O	0	0	·	5	8	2	·	·
O=C(NCc1ccccn1)c1ccc2nc(C3CCCCC3)oc2c1	6	0	·	-1	16	8	·	·
CCCNC(=O)COc1cccc(C(=O)NCc2ccccc2)c1	-10	-6	-6	-4	7	-1	·	·
O=[N+]([O-])c1cccc(N(CC(O)CN2CCCCC2)S(=O)(=O)c2ccccc2)c1 (stereo not given)	0	-8	·	-3	7	0	·	·
CCC1CSC(Nc2ccc(C(=O)/C=C/c3ccc(Br)cc3)cc2)=N1 (stereo not given)	45	31	98*	-5	59*	79*	21	·
Cc1cccc2sc(NC(=O)c3cc(S(=O)(=O)N(C)C)ccc3N3CCCC3)nc12	39	-13	52*	11	65*	59	70*	45*
Cc1cc(Br)c(OCc2ccc(C(=O)N/N=C/c3ccc[nH]3)cc2)c(Br)c1	·	117*	·	·	98*	98*	94*	11
Cc1cc(C)cc(C(=O)NN2CCN(C)CC2)c1	19	-12	-2	2	10	·	·	·
Cc1ccc(Cn2ccsc2=NC(=O)CCl)cc1	·	38	46	-21	99*	-3	99*	59*
COc1ccc(-c2oc(=O)c3cc(OC)c(OC)cc3c2/C=C/c2ccc(OC(C)=O)cc2)cc1	·	3	·	·	60*	·	38	63*
Cc1cccc(NC(c2ccc(C)s2)c2ccc3ccc(C)nc3c2O)n1 (stereo not given)	?	·	37	77*	98*	·	61*	24
CN(C)c1ccc(C(c2nnnn2C2CCCCC2)N2CCN(C(=O)c3ccco3)CC2)cc1 (stereo not given)	·	·	28	·	·	·	·	·
CCOP(=O)(OCC)C(NC(=O)c1cc([N+](=O)[O-])cc([N+](=O)[O-])c1)C(F)(F)F (stereo not given)	2	0	1	2	20	·	·	·
COc1cc([N+](=O)[O-])cc(/C=N/NC(=O)Cn2nc(C)cc2C)c1O	-6	-4	·	2	57*	11	65*	50*
N#Cc1ccsc1NC(=O)c1ccc(Cl)c([N+](=O)[O-])c1	4	25	·	1	61*	23	56*	112*
CN(c1nc2ccccc2[nH]c1=O)C1CCCCC1	·	22	·	1	6	10	·	·
CC(C)(C)c1ccccc1NC(=O)N1CCNC(=O)C1CC(=O)Nc1ccc(F)cc1 (stereo not given)	-3	-3	·	-3	7	7	·	·
Cc1ccc2[nH]c(-c3cccc(F)c3)cc(=O)c2c1	-1	11	2	6	58*	58	71*	95*
C=CCOc1c(Cl)cc(CNc2ccc(C)c(Cl)c2)cc1OC	55*	47	9	42	76*	54	77*	97*
O=C(CSc1n[nH]c(-c2ccncc2)n1)c1cccc([N+](=O)[O-])c1	-17	0	15	11	9	-1	·	·
COc1cccc(/C=C/c2ccc3cccc(O)c3n2)c1	?	50	·	98*	62*	41	-143	·
CCCCN(CC)CCNC(=O)CN1C(=O)COc2ccc(S(=O)(=O)N3CCCC3)cc21	-2	2	43	4	-24	7	·	·
CCN1C(=O)CC(c2ccccc2)N(C2CCCC2)c2nc(Nc3ccc(C(=O)NC4CCN(C)CC4)cc3OC)ncc21 (stereo not given)	·	19	·	·	98*	·	46*	78*
C/C(=N\NC(=O)Cn1nnc2ccccc21)c1ccco1	-19	-1	-1	-7	6	-4	·	·
Cc1cc2nc(-c3ccc[nH]c3=O)n(Cc3ccccc3F)c2cc1C	3	0	·	2	·	-6	·	·
CCOc1ccc(NC(=O)CCCOc2cc(=O)n(C)c3ccccc23)cc1	25	-3	-3	-4	52*	-9	20	·
